Source: ChEMBL document CHEMBL2417481, “Regioselective synthesis of 6-substituted-2-amino-5-bromo-4(3H)-pyrimidinones and evaluation of their antiviral activity” (Eur J Med Chem, 2013)

Columns and labels:
Influenza B virus = test: Antiviral activity against Influenza B virus infected in MDCK cells assessed as reduction in virus-induced cytopathogenicity; assay type: functional, organism-based
Summary of the method: (§1)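 Confluent cell monolayers (Vero, HeLa, HEL or MDCK, as named in each line) were infected with 100 CCID50 of virus while exposed to a range of compound concentrations. Cytopathicity was scored once it was complete in untreated infected controls.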

Influenza A virus [1] = test: Antiviral activity against Influenza A virus […] infected in MDCK cells assessed as reduction in virus-induced cytopathogenicity; assay type: functional, organism-based; summary of the method: as §1
Punta Toro virus = test: Antiviral activity against Punta Toro virus infected in african green monkey Vero cells assessed as reduction in virus-induced cytopathogenicity; assay type: functional, organism-based; summary of the method: as §1
Coxsackievirus B4 [2] = test: Antiviral activity against Coxsackievirus B4 infected in african green monkey Vero cells assessed as reduction in virus-induced cytopathogenicity; assay type: functional, organism-based; settings: Enterovirus B; summary of the method: as §1
Sindbis virus = test: Antiviral activity against Sindbis virus infected in african green monkey Vero cells assessed as reduction in virus-induced cytopathogenicity; assay type: functional, organism-based; summary of the method: as §1
[3] = tested on: Mammalian orthoreovirus 1; test: Antiviral activity against Reovirus-1 infected in african green monkey Vero cells assessed as reduction in virus-induced cytopathogenicity; assay type: functional, organism-based; settings: Mammalian orthoreovirus 1, Vero
Summary of the method: (§2)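 Confluent Vero monolayers in 96-well plates were inoculated with 100 CCID50 of virus together with varying compound concentrations. Cytopathicity was scored once it was complete in untreated virus-infected control cultures.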

Human respirovirus 3 = test: Antiviral activity against Parainfluenza virus 3 infected in african green monkey Vero cells assessed as reduction in virus-induced cytopathogenicity; assay type: functional, organism-based; settings: Human respirovirus 3, Vero; summary of the method: as §2
[4] = tested on: Respiratory syncytial virus; test: Antiviral activity against Respiratory syncytial virus Long infected in human HeLa cells assessed as reduction in virus-induced cytopathogenicity; assay type: functional, organism-based; summary of the method: as §1
Coxsackievirus B4 [5] = test: Antiviral activity against Coxsackievirus B4 infected in human HeLa cells assessed as reduction in virus-induced cytopathogenicity; assay type: functional, organism-based; settings: Enterovirus B; summary of the method: as §1
Influenza A virus [6] = test: Antiviral activity against Influenza A virus H1N1 infected in MDCK cells assessed as reduction in virus-induced cytopathogenicity; assay type: functional, organism-based; summary of the method: as §1
[7] = tested on: Vesicular stomatitis virus; test: Antiviral activity against Vesicular stomatitis virus infected in human HeLa cells assessed as reduction in virus-induced cytopathogenicity; assay type: functional, organism-based; summary of the method: as §1
Human alphaherpesvirus 1 [8] = test: Antiviral activity against thymidine kinase negative […] Herpes simplex virus-1 KOS infected in human HEL cells assessed as reduction in virus-induced cytopathogenicity; assay type: functional, organism-based; settings: Human alphaherpesvirus 1, KOS; summary of the method: as §1
[9] = tested on: Vesicular stomatitis virus; test: Antiviral activity against Vesicular stomatitis virus infected in human HEL cells assessed as reduction in virus-induced cytopathogenicity; assay type: functional, organism-based; summary of the method: as §1
Human alphaherpesvirus 2 = test: Antiviral activity against Herpes simplex virus-2 G infected in human HEL cells assessed as reduction in virus-induced cytopathogenicity; assay type: functional, organism-based; settings: Human alphaherpesvirus 2, strain G; summary of the method: as §1
Human alphaherpesvirus 1 [10] = test: Antiviral activity against Herpes simplex virus-1 KOS infected in human HEL cells assessed as reduction in virus-induced cytopathogenicity; assay type: functional, organism-based; settings: Human alphaherpesvirus 1, KOS; summary of the method: as §1
Felid alphaherpesvirus 1 = test: Antiviral activity against Feline Herpes virus infected in cat CRFK cells assessed as inhibition of virus-induced cytopathic effect by MTS assay; assay type: functional, organism-based; settings: Felid alphaherpesvirus 1, CRFK
Feline coronavirus = test: Antiviral activity against Feline coronavirus infected in cat CRFK cells assessed as inhibition of virus-induced cytopathic effect by MTS assay; assay type: functional, organism-based; settings: Alphacoronavirus 1, CRFK
Human alphaherpesvirus 3 [11] = test: Antiviral activity against thymidine kinase negative Varicella-zoster virus 07-1 infected in human HEL cells assessed as reduction in the virus plaque formation; assay type: functional, organism-based; settings: Human alphaherpesvirus 3, 07-1, HEL
Summary of the method: (§3)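 Confluent HEL fibroblast cultures received 20 PFU of VZV together with varying compound concentrations. Plaque formation was read when it reached completion in untreated virus controls.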

Human alphaherpesvirus 3 [12] = test: Antiviral activity against thymidine kinase positive Varicella-zoster virus OKA infected in human HEL cells assessed as reduction in virus plaque formation; assay type: functional, cell-based, Human herpesvirus 3 strain Oka vaccine; settings: Human alphaherpesvirus 3, OKA; summary of the method: as §3
Cytomegalovirus [13] = test: Antiviral activity against Cytomegalovirus Davis infected in human HEL cells assessed as reduction in virus plaque formation; assay type: functional, organism-based; settings: Human betaherpesvirus 5, Davis
Summary of the method: (§4)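 Confluent HEL fibroblasts were inoculated with 100 PFU of CMV at graded compound concentrations. Plaques were counted once formation was complete in untreated infected controls.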

[14] = Cytotoxicity against MDCK cells assessed as morphological changes; assay type: cell-based, Canis lupus familiaris; settings: dog
[15] = Cytotoxicity against african green monkey Vero cells assessed as morphological changes; assay type: cell-based; settings: chlorocebus sabaeus
[16] = Cytotoxicity against human HeLa cells assessed as morphological changes; assay type: cell-based
[17] = Cytotoxicity against cat CRFK cells assessed as cell viability by MTS assay; assay type: cell-based, Felis catus
Cytomegalovirus [18] = test: Antiviral activity against Cytomegalovirus AD-169 infected in human HEL cells assessed as reduction in virus plaque formation; assay type: functional, organism-based; settings: Human betaherpesvirus 5, AD-169, HEL; summary of the method: as §4
[19] = Cytotoxicity against human HEL cells assessed as morphological changes; assay type: cell-based

Nc1nc(CC(O)c2ccc(Cl)cc2)c(Br)c(=O)[nH]1 (stereo unspecified)
EC50 (Influenza B virus): > 100 µM
EC50 (Influenza A virus [1]): > 100 µM
EC50 (Punta Toro virus): > 100 µM
EC50 (Coxsackievirus B4 [2]): > 100 µM
EC50 (Sindbis virus): > 100 µM
EC50 [3]: > 100 µM
EC50 (Human respirovirus 3): > 100 µM
EC50 [4]: > 100 µM
EC50 (Coxsackievirus B4 [5]): > 100 µM
EC50 (Influenza A virus [6]): > 100 µM
EC50 [7]: 45 µM
EC50 (Human alphaherpesvirus 1 [8]): > 100 µM
EC50 [9]: > 100 µM
EC50 (Human alphaherpesvirus 2): > 100 µM
EC50 (Human alphaherpesvirus 1 [10]): > 100 µM
EC50 (Felid alphaherpesvirus 1): > 100 µM
EC50 (Feline coronavirus): > 100 µM
EC50 (Human alphaherpesvirus 3 [11]): 100 µM
EC50 (Human alphaherpesvirus 3 [12]): 100 µM
EC50 (Cytomegalovirus [13]): 100 µM
MCC [14]: > 100 µM
MCC [15]: > 100 µM
MCC [16]: > 100 µM
MCC [17]: > 100 µM
EC50 (Cytomegalovirus [18]): 100 µM
MCC [19]: > 100 µM
